From paper PMC11959959 (Acta Pharmaceutica Sinica. B, 2024)

Columns and labels:
[1] = test system: B16F10 cells; assay: Cell uptake assay in B16F10 cells; type: cell-based, murine; conditions: 750 kBq/mL, 5-80 min
[2] = test system: B16F10 tumor-bearing mice; assay: PET/CT imaging in B16F10 tumor-bearing mice; type: in vivo; conditions: 0.5 and 1 h p.i.
Outline: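 Mice bear s.c. B16F10 allografts (1×10^6 cells, left flank), imaged at tumor volume ≥100 mm³, usually day 10. They receive 200 μCi of tracer in 100 μL normal saline by tail vein. Dynamic micro-PET/CT runs for 1 h from injection, with three mice per tracer. The PEGylated tracer also gets static scans at 0.5, 1, 5, 10 and 24 h. Data are decay-corrected and given as %ID/g.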

Question: With “[^64Cu]QM-2303: 64Cu-labeled PEGibody from QM-2302 PEGylated with 4-arm PEG (KSSPHSRNSGSGSGSGSGRGDSPC; NOTA conjugated to the N-terminus; thiol group of the C-terminal cysteine linked to 4-arm PEG; labelled with ^64Cu in the cell assays)” as the substance, how does the “cell uptake / percentage of binding to integrin α5β1” value [1] read?
Answer: Its value is “greater percentage of binding to integrin α5β1 than [^64Cu]QM-2301 and [^64Cu]QM-2302”.

Question: What about the “kidney accumulation” value [2] of the same substance?
Answer: Its value is “comparable to that of [^64Cu]QM-2301”.
